Legend:
COLO 205 [1] = assay: Difference in days for treated (T)and control (C) COLO 205 cell tumors to reach 750 mg in mice at […] peroral dose, days 9-23 administration; format: functional, Mus musculus; settings: route oral
COLO 205 [2] = assay: Weight change of COLO 205 cell tumors in mice at […] peroral dose, days 9-23 administration; format: functional, organism-based; set-up: dose 8.9 mg/kg; settings: Mus musculus
HT-29 [3] = assay: Weight change of HT-29 cell tumors in mice at […] peroral dose, days 15-29 administration; format: functional, organism-based; set-up: dose 8.3 mg/kg; settings: Mus musculus
[4] = molecular target: Platelet-derived growth factor receptor beta (Mus musculus, UniProt P05622); assay: Inhibitory concentration was evaluated against Platelet-derived growth factor receptor beta (PDGFr) tyrosine kinase
Sequence of Platelet-derived growth factor receptor beta (P05622 whole entry): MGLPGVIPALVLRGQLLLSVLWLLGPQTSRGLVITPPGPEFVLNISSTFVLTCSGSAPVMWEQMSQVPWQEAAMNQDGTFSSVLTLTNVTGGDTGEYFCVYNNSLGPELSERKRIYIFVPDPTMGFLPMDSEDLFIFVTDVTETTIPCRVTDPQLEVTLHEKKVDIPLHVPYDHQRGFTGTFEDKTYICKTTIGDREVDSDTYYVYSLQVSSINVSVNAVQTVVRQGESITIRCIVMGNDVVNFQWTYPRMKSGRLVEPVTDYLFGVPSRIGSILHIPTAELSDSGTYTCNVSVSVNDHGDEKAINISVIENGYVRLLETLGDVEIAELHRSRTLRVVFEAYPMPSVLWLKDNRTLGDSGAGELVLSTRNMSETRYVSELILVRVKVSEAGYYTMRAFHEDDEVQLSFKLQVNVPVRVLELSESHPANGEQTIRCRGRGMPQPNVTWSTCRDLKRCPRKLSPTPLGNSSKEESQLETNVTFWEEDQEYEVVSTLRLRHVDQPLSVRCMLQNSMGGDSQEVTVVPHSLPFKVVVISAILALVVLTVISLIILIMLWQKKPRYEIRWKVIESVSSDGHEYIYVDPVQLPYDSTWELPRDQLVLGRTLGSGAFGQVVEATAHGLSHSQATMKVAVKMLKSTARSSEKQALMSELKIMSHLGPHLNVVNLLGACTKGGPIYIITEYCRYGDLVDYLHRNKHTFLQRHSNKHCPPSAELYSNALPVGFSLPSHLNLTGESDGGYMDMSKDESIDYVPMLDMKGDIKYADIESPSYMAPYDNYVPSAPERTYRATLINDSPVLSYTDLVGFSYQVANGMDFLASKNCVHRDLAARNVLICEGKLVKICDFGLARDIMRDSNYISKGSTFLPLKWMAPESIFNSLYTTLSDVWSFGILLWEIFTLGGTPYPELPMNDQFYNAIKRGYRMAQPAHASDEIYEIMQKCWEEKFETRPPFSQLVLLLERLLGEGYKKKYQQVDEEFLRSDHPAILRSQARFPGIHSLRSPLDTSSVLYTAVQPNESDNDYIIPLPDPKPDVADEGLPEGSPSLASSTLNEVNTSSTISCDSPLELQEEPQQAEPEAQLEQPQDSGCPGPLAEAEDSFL

[5] = molecular target: Platelet-derived growth factor receptor (Mus musculus, UniProt P05622+P26618); assay: Inhibition of PDGF-induced autophosphorylation of PDGF-R in NIH3T3 cells
[6] = molecular target: Fibroblast growth factor receptor 1 (Homo sapiens, UniProt P11362); assay: Inhibition of fibroblast growth factor receptor (FGFr)
Sequence of Fibroblast growth factor receptor 1 (P11362 whole entry): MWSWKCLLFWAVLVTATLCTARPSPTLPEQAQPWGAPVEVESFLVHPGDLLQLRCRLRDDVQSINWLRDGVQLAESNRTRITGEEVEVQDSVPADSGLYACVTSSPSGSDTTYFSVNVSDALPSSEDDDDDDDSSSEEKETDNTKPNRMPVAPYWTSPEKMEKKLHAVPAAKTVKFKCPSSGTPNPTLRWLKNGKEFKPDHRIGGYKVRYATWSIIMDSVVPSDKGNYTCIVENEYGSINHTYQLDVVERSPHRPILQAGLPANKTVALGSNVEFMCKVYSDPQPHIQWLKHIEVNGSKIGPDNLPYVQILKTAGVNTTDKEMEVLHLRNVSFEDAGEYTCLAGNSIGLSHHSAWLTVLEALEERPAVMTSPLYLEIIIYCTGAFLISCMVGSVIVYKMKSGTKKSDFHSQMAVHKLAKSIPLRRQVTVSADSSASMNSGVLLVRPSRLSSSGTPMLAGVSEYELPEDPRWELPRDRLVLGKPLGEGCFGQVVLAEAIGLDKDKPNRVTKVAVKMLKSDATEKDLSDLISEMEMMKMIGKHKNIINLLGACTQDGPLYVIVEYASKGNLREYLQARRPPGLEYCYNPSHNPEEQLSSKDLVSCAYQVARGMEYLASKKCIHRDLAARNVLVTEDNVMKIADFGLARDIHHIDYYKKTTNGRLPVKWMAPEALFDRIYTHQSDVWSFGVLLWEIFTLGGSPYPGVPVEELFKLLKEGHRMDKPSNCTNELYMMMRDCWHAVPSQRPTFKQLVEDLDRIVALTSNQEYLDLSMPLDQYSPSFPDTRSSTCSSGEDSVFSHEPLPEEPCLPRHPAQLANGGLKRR
How it was run: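 Recombinant kinases (PDGFr-β, FGFr-1, c-Src), enzyme inhibition IC50. Mean of at least two separate determinations, each done in triplicate; replicate values typically varied under 30%.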

A-431 [7] = assay: Ratio of treated and control A431 cell tumor mass in mice at 5 mg/kg peroral dose, days 7-21 administration; format: functional, Mus musculus; settings: route oral
How it was run: (§1)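 Nude mice (NCr nu/nu), 6–8 per group, 18–22 g, tumor fragments implanted in right axilla on day 0 (A431, C6, MCF-7, or NIH3T3 carrying human PDGF receptor), dosed by average cage weight; vehicle 50 mM sodium lactate buffer pH 4.0 unless suspended in 0.5% methyl cellulose. %T/C = median treated/median control tumor mass ×100, last therapy day.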

A-431 [8] = assay: Difference in days for treated (T) and control (C) A431 cell tumors to reach 750 mg in mice at 5 mg/kg peroral dose, days 7-21 administration; format: functional, Mus musculus; settings: route oral
How it was run: (§2)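 Nude mice (NCr nu/nu), 18–22 g, 6–8 per group, randomized and implanted with serially passaged tumor fragments in the right axilla on day 0. Dosed by average cage weight. Vehicle was 50 mM sodium lactate buffer, pH 4.0, or a 0.5% methyl cellulose suspension for one compound. Cisplatin was given in saline. T − C is the difference in days for treated and control tumors to reach 750 mg.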

Mus musculus [9] = assay: Weight change in PDGF-transfected mouse fibroblasts in mice at 12 mg/kg peroral dose, days 1-15 administration; format: functional; settings: route oral
How it was run: (§3)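 Tumor-bearing nude mice (NCr nu/nu, 18–22 g, 6–8 per group) were implanted in the right axilla with tumor fragments on day 0 and dosed by average cage weight. Vehicle was 50 mM sodium lactate pH 4.0, or 0.5% methyl cellulose suspension; cisplatin was given in saline. Host body weight change is given as the maximum treatment-related weight loss.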

SK-OV-3 [10] = assay: Difference in days for treated (T) and control (C) SKOV-3 cell tumors to reach 750 mg in mice at […] peroral dose, days 15-29 administration; format: functional; settings: route oral
NIH3T3 [11] = assay: Growth of NIH3T3 cell colonies in soft agar with discontinued treatment; format: functional, cell-based; settings: Mus musculus
How it was run: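 PDGF-B-transfected NIH3T3 (NIH3T3/PDGF) cells exposed 3 days to a concentration series, washed free of inhibitor, plated in drug-free soft agar; colonies stained and counted after two weeks. IC50; mean of two experiments, each in duplicate.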

C6 [12] = assay: C6 cell growth in soft agar with discontinued treatment; format: functional, cell-based, Rattus norvegicus; settings: Rattus norvegicus, C6
How it was run: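 C6 rat glioma cells given 3-day exposure to a concentration series, then washed free of inhibitor and plated in drug-free soft agar; colonies stained and counted after two weeks. IC50; mean of two experiments, each in duplicate.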

MCF7 [13] = assay: Difference in days for treated (T) and control (C) MCF-7 cell tumors to reach 750 mg in mice at 5 mg/kg peroral dose, days 1-15 administration; format: functional, Mus musculus; settings: route oral; how it was run: as §2
C6 [14] = assay: Weight change of C6 glioma tumor cells in mice at 10 mg/kg peroral dose, days 1-15 administration; format: functional, Mus musculus; settings: route oral; how it was run: as §3
NIH3T3 [15] = assay: Inhibition of NIH3T3 proliferation by sulforhodamine B assay; format: functional, cell-based, Mus musculus; settings: Mus musculus, NIH3T3
Mus musculus [16] = assay: Difference in days for treated (T) and control (C) PDGF-transfected mouse fibroblast tumors to reach 750 mg in mice at 12 mg/kg peroral dose, days 1-15 administration; format: functional; settings: route oral; how it was run: as §2
MCF7 [17] = assay: Net reduction in tumor burden between first and last treatments of MCF-7 cells in mice at 5 mg/kg peroral dose, days 1-15 administration; format: functional, Mus musculus; settings: route oral
How it was run: (§4)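 NCr nu/nu nude mice (18–22 g, 6–8 per group, randomized) had tumor fragments, kept by serial passage in nude mice, implanted in the right axilla on day 0. Mice were dosed by average cage weight on the listed days, over a range from toxic to ineffective doses. Vehicle was 50 mM sodium lactate pH 4.0 or 0.5% methyl cellulose suspension. Net log cell kill was taken between first and last treatments.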

MCF7 [18] = assay: Ratio of treated and control MCF-7 tumor mass in mice at 5 mg/kg peroral dose, days 1-15 administration; format: functional, Mus musculus; settings: route oral; how it was run: as §1
C6 [19] = assay: Net reduction in tumor burden between first and last treatments of C6 glioma cell tumors in mice at 10 mg/kg peroral dose, days 1-15 administration; format: functional, Mus musculus; settings: route oral; how it was run: as §4
Mus musculus [20] = assay: Net reduction in tumor burden between the first and last treatments of PDGF-transfected fibroblast cells in mice at 12 mg/kg peroral dose, days 1-15 administration; format: functional; settings: route oral; how it was run: as §4
C6 [21] = assay: Difference in days for treated (T) and control (C) C6 glioma cell tumors to reach 750 mg in mice at 10 mg/kg peroral dose, days 1-15 administration; format: functional, Mus musculus; settings: route oral; how it was run: as §2
SK-OV-3 [22] = assay: Weight change of SK-OV-3 cell tumors in mice at […] peroral dose, days 15-29 administration; format: functional, organism-based; set-up: dose 8.9 mg/kg
HT-29 [23] = assay: Difference in days for treated (T) and control (C) HT-29 cell tumors to reach 750 mg in mice at […] peroral dose, days 15-29 administration; format: functional, Mus musculus; settings: route oral
MCF7 [24] = assay: Weight change for MCF-7 cell tumors in mice at 5 mg/kg peroral dose, days 1-15 administration; format: functional, organism-based; set-up: dose 5 mg/kg; settings: Mus musculus; how it was run: as §3
A-431 [25] = assay: Net reduction in tumor burden between first and last treatments of A431 cell tumors in mice at 5 mg/kg peroral dose, days 7-21 administration; format: functional, Mus musculus; settings: route oral; how it was run: as §4
C6 [26] = assay: Ratio of treated and control C6 glioma cell tumor mass in mice at 10 mg/kg peroral dose, days 1-15 administration; format: functional, Mus musculus; settings: route oral; how it was run: as §1
C6 [27] = assay: C6 cell growth in soft agar with continuous treatment; format: functional, cell-based, Rattus norvegicus; settings: Rattus norvegicus, C6
How it was run: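 C6 rat glioma cells (F10 Ham's with 15% horse serum, 2.5% fetal calf serum) exposed 3 days to a concentration series, then plated in soft agar with compound still present at the same concentration; colonies stained and counted after two weeks. IC50; mean of two experiments, each in duplicate.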

COLO 205 [28] = assay: Net reduction in tumor burden between first and last treatments of COLO 205 cell tumors in mice at […] peroral dose, days 9-23 administration; format: functional, Mus musculus; settings: route oral
C6 [29] = assay: Inhibition of C6 cell proliferation in sulforhodamine B assay; format: functional, cell-based, Rattus norvegicus; settings: Rattus norvegicus, C6
How it was run: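 C6 rat glioma cells (F10 Ham's, 15% horse serum, 2.5% fetal calf serum) seeded and allowed 24 h to attach, then given serial 2-fold compound dilutions; 4 d at 37 °C, 5% CO2; growth read by sulforhodamine B staining. IC50; mean of two experiments, each in triplicate.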

Mus musculus [30] = assay: Ratio of treated and control PDGF-transfected mouse fibroblast tumor mass in mice at 12 mg/kg peroral dose, days 1-15 administration; format: functional; settings: route oral; how it was run: as §1
NIH3T3 [31] = assay: Growth of NIH3T3 cell colonies in soft agar with continuous treatment; format: functional, cell-based; settings: Mus musculus
How it was run: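 Soft agar cloning used PDGF-B-transfected NIH3T3 (NIH3T3/PDGF) cells. Cells were exposed 3 days to a concentration series, then plated in soft agar with the matching compound concentration kept present. Colonies were stained and counted after two weeks. IC50; mean of two experiments, each in duplicate.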

[32] = molecular target: Proto-oncogene tyrosine-protein kinase Src (Gallus gallus, UniProt P00523); assay: Inhibition of avian c-Src tyrosine kinase
COLO 205 [33] = assay: Ratio of treated and control COLO 205 cell tumor mass in mice at […] peroral dose, days 9-23 administration; format: functional, Mus musculus; settings: route oral
A-431 [34] = assay: Weight change of A431 cell tumors in mice at 5 mg/kg peroral dose, days 7-21 administration; format: functional, Mus musculus; settings: route oral; how it was run: as §3
[35] = molecular target: Platelet-derived growth factor receptor (PDGFr) (Rattus norvegicus, UniProt P20786+Q05030); assay: Inhibition of PDGF-induced autophosphorylation of PDGF-R in C6 cells
SK-OV-3 [36] = assay: Ratio of treated and control SKOV-3 cell tumor mass in mice at […] peroral dose, days 15-29 administration; format: functional; settings: route oral

Question: `CCN(CC)CCOc1ccc(Nc2ncc3cc(-c4c(Cl)cccc4Cl)c(=O)n(CC)c3n2)cc1` was tested. Which T-C (COLO 205 [1]) did it give?
Answer: 10.3 days

Question: What about the Weight change (COLO 205 [2]) of the same compound?
Answer: Weight gain

Question: And the Weight change (HT-29 [3])?
Answer: Weight gain

Question: And the IC50 [4]?
Answer: 150 nM

Question: And the IC50 [5]?
Answer: 1.7 nM

Question: What about the IC50 [6] of the same compound?
Answer: 30 nM

Question: And the Ratio (A-431 [7])?
Answer: 96%

Question: And the T-C (A-431 [8])?
Answer: 3.3 days

Question: And the Weight change (Mus musculus [9])?
Answer: -2.6 g

Question: And the T-C (SK-OV-3 [10])?
Answer: -0.8 days

Question: And the IC50 (NIH3T3 [11])?
Answer: 17 nM

Question: And the IC50 (C6 [12])?
Answer: 400 nM

Question: And the T-C (MCF7 [13])?
Answer: 18.3 days

Question: What about the Weight change (C6 [14]) of the same compound?
Answer: -1.2 g

Question: And the IC50 (NIH3T3 [15])?
Answer: 410 nM

Question: What about the T-C (Mus musculus [16]) of the same compound?
Answer: 5.9 days

Question: And the Net cell kill (MCF7 [17])?
Answer: 0.2 log10

Question: And the Ratio (MCF7 [18])?
Answer: 51%

Question: And the Net cell kill (C6 [19])?
Answer: -0.9 log10

Question: What about the Net cell kill (Mus musculus [20]) of the same compound?
Answer: -1.2 log10

Question: What about the T-C (C6 [21]) of the same compound?
Answer: 3 days

Question: What about the Weight change (SK-OV-3 [22]) of the same compound?
Answer: Weight gain

Question: What about the T-C (HT-29 [23]) of the same compound?
Answer: -4.8 days

Question: What about the Weight change (MCF7 [24]) of the same compound?
Answer: Weight gain

Question: And the Net cell kill (A-431 [25])?
Answer: -0.6 log10

Question: And the Ratio (C6 [26])?
Answer: 56%

Question: And the IC50 (C6 [27])?
Answer: 120 nM

Question: And the Net cell kill (COLO 205 [28])?
Answer: -0.2 log10

Question: What about the IC50 (C6 [29]) of the same compound?
Answer: 350 nM

Question: And the Ratio (Mus musculus [30])?
Answer: 13%

Question: And the IC50 (NIH3T3 [31])?
Answer: 1.5 nM

Question: What about the IC50 [32] of the same compound?
Answer: 17 nM

Question: What about the Ratio (COLO 205 [33]) of the same compound?
Answer: 57%

Question: And the Weight change (A-431 [34])?
Answer: -2.7 g

Question: And the IC50 [35]?
Answer: 1 nM

Question: And the Ratio (SK-OV-3 [36])?
Answer: 106%
